An excerpt weighted towards active compounds, which were near 2.3% of everything screened.
GPR7 antag = antagonists of human GPR7 (neuropeptides B/W receptor 1); P48145; inhibition, % at 4.4 µM; AID 1861; GPR7-expressing cells, fluorescence antagonist assay; hit rate 1.1% among 290,000; in the data active means inhibition above about 16%, passing the limit was not always enough;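 further: cells stimulated with the agonist NPW; 0% = agonist with vehicle and 100% = vehicle without agonist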
Target sequence (P48145 whole entry, looked up): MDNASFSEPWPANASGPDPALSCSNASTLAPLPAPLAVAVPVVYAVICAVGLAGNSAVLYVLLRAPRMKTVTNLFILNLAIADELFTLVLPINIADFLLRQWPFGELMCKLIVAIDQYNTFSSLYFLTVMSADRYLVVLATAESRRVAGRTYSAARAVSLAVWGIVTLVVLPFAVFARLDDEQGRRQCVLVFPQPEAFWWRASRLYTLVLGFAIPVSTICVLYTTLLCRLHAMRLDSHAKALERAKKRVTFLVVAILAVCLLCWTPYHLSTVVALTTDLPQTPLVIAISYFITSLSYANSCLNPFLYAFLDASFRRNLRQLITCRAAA
DSG3 Ab inh = inhibitors of pemphigus antibody binding to human desmoglein-3; P32926; DSG3-coupled beads, scFv-anti-DSG3-GFP binding, flow cytometry; stronger effect = lower value; binding (percent of control), % at 10 µM; hit rate 0.48% among 310,000; AID 588358;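 active means binding more than 3 SD below its plate's average and above zero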
CHT inh = human CHT choline transport inhibition; Q9GZV3; CHT-expressing cells, membrane potential dye, choline response; stronger effect = lower value; B-score at 10 µM; hit rate 0.86% among 310,000;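 active means B-score over 3 SD under the library average, and starting fluorescence ratio not unusually high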;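 further: choline stimulus applied at its EC90 after an EC20 pre-addition; B-score computed on integrated fluorescence ratio after choline addition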
T cell HTS = modulates CD8 T cell binding to vesicles; 2C CD8+ T cell-vesicle binding, flow cytometry; stronger effect = lower value; response (vesicle binding), % at 7 µM; hit rate 0.068% among 330,000;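 active means response, share of CD8 T cells binding vesicles, and their 90th percentile fluorescence all below set limits, cut at about 80% in these data, passing the limit was not always enough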;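 further: values below 100% mean blocked vesicle binding to the CD8+ T cells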
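System: murine 2C transgenic CD8+ T lymphocytes; also added: QL9-loaded Drosophila micro-vesicles; times: binding 1.5 h at 37 °C; measured by: flow cytometry, PE anti-B7-1 (FL2) versus Alexa647 anti-CD8 (FL8), PFA-fixed; control set: Peptide-free naked vesicles (low) and QL9 vesicles with 0.7% DMSO vehicle (high)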
pCIP destab = lowers stability of the mouse p/CIP coactivator protein. F442A p/CIP-EGFP cells, EGFP fluorescence, 16 h. decrease of EGFP signal, % at 10 µM. hit rate 0.01% among 290,000;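 active means EGFP signal decrease of at least 30% at 10 µM or well 3 SD below plate mean, unless failing retest; inactive means the rest, including hits failing retest or dose response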
CHT PAM = human CHT allosteric activation; B-score at 10 µM; CHT-expressing cells, membrane potential dye, choline EC20; stronger effect = higher value; LV-AA mutant CHT in HEK293 cells; hit rate 0.49% among 310,000; Q9GZV3; AID 488977;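 active means initial fluorescence not abnormally high and integrated response B-score, plate-corrected, over 3 SD above library mean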
CHT inh conf = human CHT inhibition, confirmatory screen; CHT activity remaining % of control (stronger effect = lower value), % at 10 µM; shares compounds with CHT inh; hit rate 70% among 2,400; CHT-expressing cells, choline membrane potential dye; LV-to-AA substituted CHT, HEK293 cells;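 active means choline transporter activity left, mean of duplicates at 10 µM, below buffer-only control mean minus 3 SD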;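 further: depolarization triggered by choline at its EC90 following an EC20 pre-addition; 0% = hemicholinium-3 full block and 100% = buffer-only control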
HEK293 MPD ctr = counter-screen for CHT inhibitors: effect in parental HEK293 cells | shares compounds with CHT inh | membrane potential ratio readout (active if shifted either direction beyond buffer ±3SD; no single direction) at 10 µM | AID 493222 | hit rate 4% among 2,400 | membrane potential dye, choline response; active = decrease or increase beyond buffer ±3SD;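 further: parental cells lack the transporter so any hit is non-specific; ratio is peak minus trough fluorescence over baseline after EC90 choline challenge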
An asterisk follows results filed as active; i = inactive; ? = inconclusive; . = no result shown.

SMILES	GPR7 antag	DSG3 Ab inh	CHT inh	T cell HTS	pCIP destab	CHT PAM	CHT inh conf	HEK293 MPD ctr
CCN(CC)C(=O)c1ccc(/C=C/c2c[nH]c3ccccc23)[n+](C)c1	2	305	i	497	-29	i	.	.
COc1ccccc1NS(=O)(=O)c1ccc(C)c(C(=O)NCC(c2ccco2)N2CCCCC2)c1 (centres undefined)	5	108	-16*	397	-2	i	-4.8%*	i
Cc1cc(=O)oc2cc(OCC(=O)N3CCCC3)c(Cl)cc12	.	?	.	i	.	.	.	.
CSCCC(NC(=O)c1ccccc1)C(=O)Nc1ccc(C)cc1 (centres undefined)	-5	92	-7.5*	159	-3	i	70%*	i
CCCc1nc2oc3c(NCC4CCCO4)ncnc3c2c2c1COC(C)(C)C2 (centres undefined)	-5	102	-8.1*	383	12	i	16%*	i
CC(C)c1nc(SCC(=O)Nc2ccc([N+](=O)[O-])cc2Br)n[nH]1	6	.	-5.8*	142	3	i	i	i
CCCCCc1cc(=O)oc2c(C(CCN3CCCC3)c3ccc(N(C)C)cc3)c(OC)cc(OC)c12 (centres undefined)	.	106	-6.3*	239	3	i	i	i
COc1ccc(/C=C2\N=C(c3ccccc3)N(c3ccc(C(=O)O)cc3)C2=O)cc1OC	-15	98	-6.9*	262	-1	i	47%*	i
CCCN1CCN(CCCNC(=S)Nc2ccc3nc(N4CCN(CC)CC4)cc(C)c3c2)CC1	-5	91	-6.7*	359	80*	i	13%*	i
O=CNc1c(Br)cc2c(c1Br)Cc1cc(Br)ccc1-2	.	87	.	.	.	.	.	.
CCCCNS(=O)(=O)c1ccc(NC(=O)c2c(-c3ccccc3Cl)noc2C)cc1	13	106	-5*	285	-20	i	54%*	i
COc1ccc(-c2cc(C(F)(F)F)c3c(=O)n(-c4ccccc4)[nH]c3n2)cc1	-11	109	-6*	421	-12	i	66%*	2.3*
O=C(COc1ccccc1)Nc1c(C(=O)N2CCC(N3CCCCC3)CC2)oc2ccccc12	5	103	-7.5*	269	-1	i	37%*	3.7*
O=[N+]([O-])c1ccc(CN2CCN(c3ccc([N+](=O)[O-])cc3)CC2)cc1	36	?	i	239	-6	i	.	.
O=C(CCCN1C(=O)c2cccc3cccc(c23)C1=O)OCC(=O)N1CCCCC1	.	101	.	.	.	.	.	.
COC(=O)[C@@H](Cc1ccccc1)NC(=O)Cn1cc(C)c(=O)[nH]c1=O	.	100	.	.	.	.	.	.
CC(C)(CNS(=O)(=O)c1ccc2c(c1)OCCO2)N1CCOCC1	-9	92	i	395	19	i	.	.
Clc1ccccc1OCc1nc(-c2ccncc2)no1	-1	101	-6.4*	147	0	i	16%*	-11*
Oc1c(Br)cc(Br)c(/C=N/n2c(-c3ccccc3)n[nH]c2=S)c1Br	7	121	-6.8*	323	9	i	48%*	i
COc1ccc(CCNC(=O)CCC(=O)N2CCOc3ccc(C)cc32)cc1OC	-8	90	i	377	-6	i	.	.
CCOCCCNC(=O)/C(C#N)=C/c1ccc([N+](=O)[O-])o1	-4	.	-7*	517	-23	i	58%*	i
Cc1ccc(Cl)c2c1=NC(=O)C=2c1[nH]c(=S)[nH]c1O	-1	102	-5.8*	197	-2	i	i	i
Cc1cc(NC(=O)C(C)SCC(=O)N(C)Cc2c(F)cccc2Cl)no1 (centres undefined)	.	95	.	407	.	.	.	.
O=c1cc(-c2ccccc2)nc2c(-c3ccccc3)c(C(F)(F)F)[nH]n12	-21	106	-5.7*	578	-2	i	69%*	i
O=C(O)c1cocc1C(=O)O	.	109	.	.	.	.	.	.
SMILES	GPR7 antag	DSG3 Ab inh	CHT inh	T cell HTS	pCIP destab	CHT PAM	CHT inh conf	HEK293 MPD ctr
COc1ccc(CC(=O)NCc2ccccc2F)cc1S(=O)(=O)N1CCOCC1	.	109	.	.	.	.	.	.
CC(Sc1nnc2ccccn12)C(=O)NCc1ccc2c(c1)OCO2 (centres undefined)	2	100	i	335	-1	i	.	.
Cc1nn(-c2nnc(NCc3ccccc3)nn2)c(C)c1Br	-8	98	-5.3*	486	-5	i	i	i
COc1cc2c(cc1OC)C(c1c(Cl)cccc1Cl)NC(=O)C2 (centres undefined)	-6	101	-5.4*	175	-31	i	i	i
COCCNC(=O)C(=O)NNC(=O)CCc1ccccc1	-7	106	-5.5*	322	-5	i	i	i
CCOC(=O)C1(CCOC)CCN(C/C=C/c2ccccc2OC)CC1	-3	114	i	202	.	i	.	.
COC(=O)[C@H]1C[C@H](OC(=O)NCc2ccccc2F)[C@@]2(O)CN(S(=O)(=O)c3ccc(C)cc3)CC2[C@H]1C(=O)OC (some centres undefined)	.	109	.	.	.	.	.	.
O=C1NC(Cc2ccc(O)cc2)c2nc3ccc(F)cc3c(=O)n2-c2cc3ccccc3cc21 (centres undefined)	.	97	.	.	.	.	.	.
O=C(/C=C/c1ccccc1)Nc1cccc(C(=O)NCCCCc2ccccc2)c1	.	96	.	.	.	.	.	.
CCNc1nc2[nH]c(=O)c3c(c2s1)OC(N)=C(C#N)C3c1ccc(C)cc1 (centres undefined)	-8	.	-5*	285	-21	i	67%*	i
COCC(C)NC(=O)C1CC(=O)N(CCc2ccc(F)cc2)C1 (centres undefined)	.	107	.	.	.	.	.	.
O=C(Nc1ccccc1Oc1cccnc1)C1CCCN(Cc2ccccc2O)C1 (centres undefined)	-3	.	i	322	-1	i	.	.
COc1ccc(-c2cc(C(=O)NCCCN3CCOCC3)c3cc(C(C)C)ccc3n2)cc1	-2	105	-7.4*	370	-14	i	50%*	i
CCN(CC)C(=O)C1=C(C)N(CCCN2CCCC2=O)C(=O)C(CC(=O)NCc2cccc3ccccc23)C1 (centres undefined)	.	110	.	.	.	.	.	.
COc1cc(OC)c(OC)cc1/C=C/C(=O)OCC(=O)Nc1c(C)n(C)n(-c2ccccc2)c1=O	.	97	.	.	.	.	.	.
N#Cc1c(-c2ccc(Cl)cc2)c(-c2ccc(Cl)cc2)nn(CCOC(=O)CCC(=O)O)c1=O	.	96	.	.	.	.	.	.
O=C(c1cccc(S(=O)(=O)N2CCN(c3ccc(F)cc3)CC2)c1)N1CCCC(C(F)(F)F)C1 (centres undefined)	.	113	i	254	.	i	.	.
COc1ccc(C(=O)c2cc([N+](=O)[O-])ccc2N2CCN(C)CC2)cc1	34*	96	-6.9*	416	12	i	44%*	4.7*
CC(=O)Oc1ccc2nc(-c3ccco3)oc(=O)c2c1	-11	99	-10*	248	0	i	i	i
CN[C@H](C)C(=O)NC[C@H]1O[C@@H](n2cc(C)c(=O)[nH]c2=O)C[C@@H]1O	.	103	.	.	.	.	.	.
CC1CCC(NC(=O)c2ccc(NC3=NC4CS(=O)(=O)CC4S3)cc2)CC1 (centres undefined)	-17	107	-6*	174	-3	i	34%*	i

From PubChem
